ChEMBL document CHEMBL1157559, “Synthesis and biological evaluation of novel pyrazolyl-2,4-thiazolidinediones as anti-inflammatory and neuroprotective agents” (Bioorg Med Chem, 2010)

Legend:
[1] = target: T1, Prostaglandin G/H synthase 1 (Ovis aries) (UniProt P05979); test: Inhibition of ovine COX1 at 10 uM
T1 sequence (whole entry): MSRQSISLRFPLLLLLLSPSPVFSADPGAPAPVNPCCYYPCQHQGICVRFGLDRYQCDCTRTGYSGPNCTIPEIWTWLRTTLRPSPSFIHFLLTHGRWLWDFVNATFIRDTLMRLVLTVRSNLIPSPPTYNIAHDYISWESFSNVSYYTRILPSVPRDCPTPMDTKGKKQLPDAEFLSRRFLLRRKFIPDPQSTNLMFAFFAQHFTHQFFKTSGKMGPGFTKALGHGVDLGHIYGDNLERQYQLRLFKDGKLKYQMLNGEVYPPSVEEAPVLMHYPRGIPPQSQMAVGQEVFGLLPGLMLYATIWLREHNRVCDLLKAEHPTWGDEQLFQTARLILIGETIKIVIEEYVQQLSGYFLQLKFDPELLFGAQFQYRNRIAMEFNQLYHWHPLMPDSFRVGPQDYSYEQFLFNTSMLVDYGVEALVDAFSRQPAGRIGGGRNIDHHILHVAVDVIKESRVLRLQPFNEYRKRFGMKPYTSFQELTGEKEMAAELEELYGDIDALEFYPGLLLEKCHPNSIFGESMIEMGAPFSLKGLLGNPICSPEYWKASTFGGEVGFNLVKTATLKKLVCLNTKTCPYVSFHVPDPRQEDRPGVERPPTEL
How it was run: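 Kit assay with ovine COX-1, run per manufacturer's protocol. Read-out was percent inhibition of prostaglandin production, with compound at 10 µM and three experiments.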

[2] = test system: Rattus norvegicus; test: Antiinflammatory activity in Wistar albino rat acute inflammatory model assessed as inhibition of formalin-induced paw edema at 20 mg/kg, po administered 1 hr before formalin challenge measured after 2 hrs by plethysmometer relative to control; format: functional; parameters: scale not given: the % may be the effect or the level left
How it was run: (§1)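 Male Wistar rats, 180–200 g, groups of five. Test compound 20 mg/kg po; 1 h later 0.1 mL 2% formalin injected subplantar into left hind paw under light ether anesthesia. Paw volume by water plethysmometer at 0 and 1, 2, 3, 4 h after formalin. % inhibition = (Vt−V0)control minus (Vt−V0)treated, divided by (Vt−V0)control ×100. Mean ± SEM, ANOVA with Student–Newman–Keuls.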

[3] = test system: Rattus norvegicus; test: Antiinflammatory activity in Wistar albino rat acute inflammatory model assessed as inhibition of formalin-induced paw edema at 20 mg/kg, po administered 1 hr before formalin challenge measured after 4 hrs by plethysmometer relative to control; format: functional; parameters: scale not given: the % may be the effect or the level left; how it was run: as §1
[4] = test system: Rattus norvegicus; test: Antiinflammatory activity in Wistar albino rat sub-acute inflammatory model assessed as inhibition of turpentine oil-induced granuloma pouch exudate volume at 20 mg/kg, po 1 hr before turpentine oil challenge for 7 days assessed measured on day 8; format: functional
How it was run: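 Male rats 120–150 g, five per group. Subcutaneous dorsal pouch made under ether with 2 mL air, then 0.5 mL turpentine oil injected. Compound 20 mg/kg po 1 h before turpentine, then daily for seven days. On day 8 exudate drawn by syringe under anesthesia and volume measured. % inhibition = (Vcontrol − Vtreated)/Vcontrol ×100.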

O=C1NC(=O)/C(=C/c2cn(-c3ccc([N+](=O)[O-])cc3)nc2-c2ccc(Cl)cc2)S1
inhibition [1]: 28.4%
Activity [2]: 46%
Activity [3]: 68%
inhibition in vivo at 20 mg/kg [4]: 51%
